Laboratory results: ChEMBL document CHEMBL3227998, “Synthesis and pharmacological activity of 2,3,4,5,-tetrahydro-1,5-methano-1H-3-benzazepines” (J Med Chem, 1979)
Active and inactive are the calls of the source. The rule behind the calls is not given here.

Experiments:
Mus musculus [1] = test: Analgesic activity in sc dosed mouse by eddy's hot-plate method; format: functional
Summary of the method: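 Mice were given aqueous solutions of the oxalate salts subcutaneously. Antinociception was read by the Eddy hot-plate method, and analgesic potency was expressed as ED50 in mg/kg.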

Mus musculus [2] = test: (§1) Toxicity in sc dosed mouse; format: organism-based; conditions: in vivo
Mus musculus [3] = test: Inhibition of morphine-induced response in mouse at 1 mg/kg, sc by tail-flick antagonist assay; format: functional; design: scale not given: the % may be the effect or the level left; conditions: route subcutaneous
Mus musculus [4] = test: Inhibition of morphine-induced response in mouse at 0.3 mg/kg, sc by tail-flick antagonist assay; format: functional; design: scale not given: the % may be the effect or the level left; conditions: route subcutaneous
[5] = as §1; format: organism-based; conditions: in vivo
Mus musculus [6] = test: Inhibition of morphine-induced response in mouse at 3 mg/kg, sc by tail-flick antagonist assay; format: functional; design: scale not given: the % may be the effect or the level left; conditions: route subcutaneous

| SMILES | Activity (Mus musculus [1]) | Activity (Mus musculus [2]) | ED50 (Mus musculus [1]) [mg/kg] | other results |
| --- | --- | --- | --- | --- |
| CC(C)=CCN1CC2CC(C1)c1ccccc12.O=C(O)C(=O)O | inactive | Toxic | – | – |
| CCCN1CC2CC(C1)c1ccccc12.O=C(O)C(=O)O | inactive | Toxic | – | Activity (Mus musculus [3]): 47% |
| O=C(O)C(=O)O.c1ccc2c(c1)C1CC2CN(CC2CC2)C1 | inactive | Toxic | – | Activity (Mus musculus [4]): 58% |
| CN1CC2CC(C1)c1ccccc12.O=C(O)C(=O)O | inactive | Toxic | – | – |
| c1ccc2c(c1)CC1CC2CCN1 (stereo not drawn) | – | – | 10.2 | – |
| COc1ccc2c3c1O[C@H]1[C@@H](O)C=C[C@H]4[C@@H](C2)N(C)CC[C@@]341 [CODEINE] | – | – | 5.8 | – |
| c1ccc2c(c1)C1CCNCC2C1 (stereo not drawn) | – | – | 4.9 | – |
| C=CCN1CC2CC(C1)c1ccccc12.O=C(O)C(=O)O | – | – | 15.6 | LD50 [5]: 47 mg/kg; Activity (Mus musculus [6]): 56% |
| O=C(O)C(=O)O.c1ccc(CCN2CC3CC(C2)c2ccccc23)cc1 | inactive | Non-toxic | – | – |
